According to ChEMBL document CHEMBL1127444, “Aza-tricyclic substance P antagonists” (J Med Chem, 1994):

Key:
[1] = target: Substance-P receptor (Homo sapiens, UniProt P25103); experiment: Tested in vitro for the binding affinity towards NK1 receptor in human IM-9 cells using [125I]-labeled bolton-hunter substance P as ligand; assay type: cell-based
Outline: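 IC50 from six-point concentration–response curves, each concentration in duplicate. Mean ± SEM of three separate experiments.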

[2] = organism: Cavia porcellus; experiment: Inhibition of capsaicin-induced plasma extravasation in guinea pig ureter; assay type: functional
Outline: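 Male Hartley guinea pigs (300–400 g), fasted overnight, anaesthetised with pentobarbital 25 mg/kg. Compound given po 1 h before capsaicin, at four doses. Evans Blue 30 mg/kg iv, then 5 min later 30 μM capsaicin in 0.1% BSA Krebs bicarbonate, 10 mL per animal. Killed 10 min later. Ureter extracted in formamide at 60 °C for 24 h and OD read at 600 nm. ED50 with 95% confidence limits.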

Sequence of Substance-P receptor (P25103 whole entry): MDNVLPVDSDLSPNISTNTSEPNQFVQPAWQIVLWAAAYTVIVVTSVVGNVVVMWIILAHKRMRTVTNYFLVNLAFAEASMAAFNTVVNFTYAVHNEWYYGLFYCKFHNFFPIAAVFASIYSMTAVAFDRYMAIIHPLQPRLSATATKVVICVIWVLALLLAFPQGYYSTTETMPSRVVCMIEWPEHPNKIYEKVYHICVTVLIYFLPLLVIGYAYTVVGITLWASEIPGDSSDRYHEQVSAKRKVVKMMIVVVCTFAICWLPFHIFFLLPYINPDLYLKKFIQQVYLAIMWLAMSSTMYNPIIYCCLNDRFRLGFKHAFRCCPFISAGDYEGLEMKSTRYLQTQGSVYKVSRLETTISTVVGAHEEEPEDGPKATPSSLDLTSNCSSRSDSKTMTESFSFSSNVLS

Structure (SMILES): c1ccc(CNC2C3CC4CCCC(C3)N4[C@H]2C(c2ccccc2)c2ccccc2)cc1 (stereo not given in full)
- IC50 [1]: 0.17 µM

Structure (SMILES): Clc1ccccc1CN[C@H]1C2C3CCCC2CN(C3)[C@H]1C(c1ccccc1)c1ccccc1
- IC50 [1]: 0.039 µM

Structure (SMILES): c1ccc(CN[C@H]2C3C4CCCC3CN(C4)[C@H]2C(c2ccccc2)c2ccccc2)cc1
- IC50 [1]: 0.23 µM

Structure (SMILES): COc1ccccc1CNC1C2CC3CCOC(C2)N3[C@H]1C(c1ccccc1)c1ccccc1 (stereo not given in full)
- IC50 [1]: 0.0072 µM

Structure (SMILES): COc1ccccc1CNC1C2C3CCC2CN(C3)[C@H]1C(c1ccccc1)c1ccccc1 (stereo not given in full)
- ED50 [2]: 2.61 mg/kg
- IC50 [1]: 0.0024 µM

Structure (SMILES): c1ccc(CNC2C3CC4CCC(C3)N4[C@H]2C(c2ccccc2)c2ccccc2)cc1 (stereo not given in full)
- IC50 [1]: 0.068 µM

Structure (SMILES): COc1ccccc1CN[C@H]1C2C3CCCC2CN(C3)[C@H]1C(c1ccccc1)c1ccccc1
- ED50 [2]: 4.43 mg/kg

Structure (SMILES): Clc1ccccc1CNC1C2CC3CCC(C2)N3[C@H]1C(c1ccccc1)c1ccccc1 (stereo not given in full)
- IC50 [1]: 0.0071 µM

Structure (SMILES): COc1ccccc1CN[C@H]1C2CCN(CC2)[C@H]1C(c1ccccc1)c1ccccc1 [CP-96345]
- ED50 [2]: 2.83 mg/kg

Structure (SMILES): FC(F)(F)c1ccccc1CNC1C2CC3CCCC(C2)N3[C@H]1C(c1ccccc1)c1ccccc1 (stereo not given in full)
- IC50 [1]: 4.4 µM

Structure (SMILES): COc1ccccc1CNC1C2CC3CCCC2CN3[C@H]1C(c1ccccc1)c1ccccc1 (stereo not given in full)
- IC50 [1]: 0.0019 µM

Structure (SMILES): COc1ccccc1CNC1C2CC3CCC(C2)N3[C@H]1C(c1ccccc1)c1ccccc1 (stereo not given in full)
- ED50 [2]: 4.13 mg/kg
- IC50 [1]: 0.00092 µM

Structure (SMILES): Clc1ccccc1CNC1C2CC3CCCC(C2)N3[C@H]1C(c1ccccc1)c1ccccc1 (stereo not given in full)
- IC50 [1]: 0.058 µM
